ChEMBL document CHEMBL4052595, “Application of Residual Dipolar Couplings and Selective Quantitative NOE to Establish the Structures of Tetranortriterpenoids from Xylocarpus rumphii” (J Nat Prod, 2017)
Active and inactive are the calls of the source.

What was measured:
Type in all cases: functional, cell-based
NCI/ADR-RES = test: Growth inhibition of human NCI/ADR-RES cells at 10^-5 M incubated for 48 hrs by sulforhodamine B assay
Procedure, shortened: (§1)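 Run in the NCI59 one-dose cell-line screen, with each compound tested at a single concentration of 1 × 10−5 M.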

MDA-MB-435 = test: Growth inhibition of human MDA-MB-435 cells at 10^-5 M incubated for 48 hrs by sulforhodamine B assay; procedure, shortened: as §1
MOLT-4 = test: Growth inhibition of human MOLT4 cells at 10^-5 M incubated for 48 hrs by sulforhodamine B assay; procedure, shortened: as §1
CCRF-CEM = test: Growth inhibition of human CCRF-CEM cells at 10^-5 M incubated for 48 hrs by sulforhodamine B assay; procedure, shortened: as §1
SF-539 = test: Growth inhibition of human SF539 cells at 10^-5 M incubated for 48 hrs by sulforhodamine B assay; procedure, shortened: as §1
DU-145 = test: Growth inhibition of human DU145 cells at 10^-5 M incubated for 48 hrs by sulforhodamine B assay; procedure, shortened: as §1
SNB-75 = test: Growth inhibition of human SNB75 cells at 10^-5 M incubated for 48 hrs by sulforhodamine B assay; procedure, shortened: as §1
TK-10 = test: Growth inhibition of human TK10 cells at 10^-5 M incubated for 48 hrs by sulforhodamine B assay
Procedure, shortened: (§2)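 Tested at a single concentration of 1 × 10−5 M as part of the NCI59 cell-line one-dose screen.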

NCI-H23 = test: Growth inhibition of human NCI-H23 cells at 10^-5 M incubated for 48 hrs by sulforhodamine B assay; procedure, shortened: as §1
SNB-19 = test: Growth inhibition of human SNB19 cells at 10^-5 M incubated for 48 hrs by sulforhodamine B assay; procedure, shortened: as §1
OVCAR-5 = test: Growth inhibition of human OVCAR5 cells at 10^-5 M incubated for 48 hrs by sulforhodamine B assay; procedure, shortened: as §1
NCI-H522 = test: Growth inhibition of human NCI-H522 cells at 10^-5 M incubated for 48 hrs by sulforhodamine B assay; procedure, shortened: as §1
RPMI-8226 = test: Growth inhibition of human RPMI8226 cells at 10^-5 M incubated for 48 hrs by sulforhodamine B assay; procedure, shortened: as §1
MDA-MB-231 = test: Growth inhibition of human MDA-MB-231 cells at 10^-5 M incubated for 48 hrs by sulforhodamine B assay; procedure, shortened: as §1
RXF 393 = test: Growth inhibition of human RXF393 cells at 10^-5 M incubated for 48 hrs by sulforhodamine B assay; procedure, shortened: as §1
BT-549 = test: Growth inhibition of human BT549 cells at 10^-5 M incubated for 48 hrs by sulforhodamine B assay; procedure, shortened: as §1
MCF7 = test: Growth inhibition of human MCF7 cells at 10^-5 M incubated for 48 hrs by sulforhodamine B assay; procedure, shortened: as §1
HOP-92 = test: Growth inhibition of human HOP92 cells at 10^-5 M incubated for 48 hrs by sulforhodamine B assay; procedure, shortened: as §1
K562 = test: Growth inhibition of human K562 cells at 10^-5 M incubated for 48 hrs by sulforhodamine B assay; procedure, shortened: as §1
HCT-15 = test: Growth inhibition of human HCT15 cells at 10^-5 M incubated for 48 hrs by sulforhodamine B assay; procedure, shortened: as §1
UO-31 = test: Growth inhibition of human UO31 cells at 10^-5 M incubated for 48 hrs by sulforhodamine B assay; procedure, shortened: as §2
Hs-578T = test: Growth inhibition of human Hs 578T cells at 10^-5 M incubated for 48 hrs by sulforhodamine B assay; procedure, shortened: as §1
SF-268 = test: Growth inhibition of human SF268 cells at 10^-5 M incubated for 48 hrs by sulforhodamine B assay; procedure, shortened: as §1
T47D = test: Growth inhibition of human T47D cells at 10^-5 M incubated for 48 hrs by sulforhodamine B assay; procedure, shortened: as §2
HCT-116 = test: Growth inhibition of human HCT116 cells at 10^-5 M incubated for 48 hrs by sulforhodamine B assay; procedure, shortened: as §1
PC-3 = test: Growth inhibition of human PC3 cells at 10^-5 M incubated for 48 hrs by sulforhodamine B assay; procedure, shortened: as §1
CAKI-1 = test: Growth inhibition of human Caki1 cells at 10^-5 M incubated for 48 hrs by sulforhodamine B assay; procedure, shortened: as §1
LOX IMVI = test: Growth inhibition of human LOXIMVI cells at 10^-5 M incubated for 48 hrs by sulforhodamine B assay; procedure, shortened: as §1
SF-295 = test: Growth inhibition of human SF295 cells at 10^-5 M incubated for 48 hrs by sulforhodamine B assay; procedure, shortened: as §1
ACHN = test: Growth inhibition of human ACHN cells at 10^-5 M incubated for 48 hrs by sulforhodamine B assay; procedure, shortened: as §1
HL-60(TB) = test: Growth inhibition of human HL-60(TB) cells at 10^-5 M incubated for 48 hrs by sulforhodamine B assay
Procedure, shortened: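 Run in the NCI59 cell-line one-dose screen, with each compound tested at a single concentration of 1 × 10−5 M.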

KM12 = test: Growth inhibition of human KM12 cells at 10^-5 M incubated for 48 hrs by sulforhodamine B assay; procedure, shortened: as §1
SK-MEL-5 = test: Growth inhibition of human SK-MEL-5 cells at 10^-5 M incubated for 48 hrs by sulforhodamine B assay; procedure, shortened: as §1
SK-OV-3 = test: Growth inhibition of human SKOV3 cells at 10^-5 M incubated for 48 hrs by sulforhodamine B assay; procedure, shortened: as §1
A498 = test: Growth inhibition of human A498 cells at 10^-5 M incubated for 48 hrs by sulforhodamine B assay; procedure, shortened: as §1
U-251 = test: Growth inhibition of human U251 cells at 10^-5 M incubated for 48 hrs by sulforhodamine B assay; procedure, shortened: as §2
EKVX = test: Growth inhibition of human EKVX cells at 10^-5 M incubated for 48 hrs by sulforhodamine B assay; procedure, shortened: as §1
UACC-257 = test: Growth inhibition of human UACC257 cells at 10^-5 M incubated for 48 hrs by sulforhodamine B assay; procedure, shortened: as §2
786-0 = test: Growth inhibition of human 786-0 cells at 10^-5 M incubated for 48 hrs by sulforhodamine B assay; procedure, shortened: as §1
NCI-H460 = test: Growth inhibition of human NCI-H460 cells at 10^-5 M incubated for 48 hrs by sulforhodamine B assay; procedure, shortened: as §1
OVCAR-8 = test: Growth inhibition of human OVCAR8 cells at 10^-5 M incubated for 48 hrs by sulforhodamine B assay; procedure, shortened: as §1
OVCAR-4 = test: Growth inhibition of human OVCAR4 cells at 10^-5 M incubated for 48 hrs by sulforhodamine B assay; procedure, shortened: as §1
NCI-H322M = test: Growth inhibition of human NCI-H322M cells at 10^-5 M incubated for 48 hrs by sulforhodamine B assay; procedure, shortened: as §1
HCC 2998 = test: Growth inhibition of human HCC2998 cells at 10^-5 M incubated for 48 hrs by sulforhodamine B assay; procedure, shortened: as §1
OVCAR-3 = test: Growth inhibition of human OVCAR3 cells at 10^-5 M incubated for 48 hrs by sulforhodamine B assay; procedure, shortened: as §1
UACC-62 = test: Growth inhibition of human UACC62 cells at 10^-5 M incubated for 48 hrs by sulforhodamine B assay; procedure, shortened: as §2
SK-MEL-2 = test: Growth inhibition of human SK-MEL-2 cells at 10^-5 M incubated for 48 hrs by sulforhodamine B assay; procedure, shortened: as §1
SR = test: Growth inhibition of human SR cells at 10^-5 M incubated for 48 hrs by sulforhodamine B assay; procedure, shortened: as §1
NCI-H226 = test: Growth inhibition of human NCI-H226 cells at 10^-5 M incubated for 48 hrs by sulforhodamine B assay; procedure, shortened: as §1
SN12C = test: Growth inhibition of human SN12C cells at 10^-5 M incubated for 48 hrs by sulforhodamine B assay; procedure, shortened: as §1
SK-MEL-28 = test: Growth inhibition of human SK-MEL-28 cells at 10^-5 M incubated for 48 hrs by sulforhodamine B assay; procedure, shortened: as §1
IGROV-1 = test: Growth inhibition of human IGROV1 cells at 10^-5 M incubated for 48 hrs by sulforhodamine B assay; procedure, shortened: as §1
M14 = test: Growth inhibition of human M14 cells at 10^-5 M incubated for 48 hrs by sulforhodamine B assay; procedure, shortened: as §1
A549 = test: Growth inhibition of human A549/ATCC cells at 10^-5 M incubated for 48 hrs by sulforhodamine B assay; procedure, shortened: as §1
HOP-62 = test: Growth inhibition of human HOP62 cells at 10^-5 M incubated for 48 hrs by sulforhodamine B assay; procedure, shortened: as §1
HT-29 = test: Growth inhibition of human HT-29 cells at 10^-5 M incubated for 48 hrs by sulforhodamine B assay; procedure, shortened: as §1
SW-620 = test: Growth inhibition of human SW620 cells at 10^-5 M incubated for 48 hrs by sulforhodamine B assay; procedure, shortened: as §2
COLO 205 = test: Growth inhibition of human COLO205 cells at 10^-5 M incubated for 48 hrs by sulforhodamine B assay; procedure, shortened: as §1

Measured: growth inhibition (GI)

CC[C@H](C)C(=O)O[C@@H]1[C@@H]2[C@@H](OC(=O)C(C)C)[C@@]34O[C@]2(O)[C@@](C)([C@@H](CC(=O)OC)C1(C)C)[C@H]3CC[C@]1(C)C4=CC(=O)O[C@H]1c1ccoc1
inactive: all assays above
